In the library only some 0.58% were active in any assay of this set; here they are far more common.
TRPML3 agonist: activates the human TRPML3 channel; HEK293 TRPML3-YFP, Fluo-8 calcium fluorescence; 100% = the carbachol control signal; hit rate 0.29% among 220,000; activation, % at 3 µM; AID 1448; Q8TDD5;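 active = activation above its plate's cutoff, the mean activation of the plate's test wells plus 3 SD, cut at about 12% in these data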;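 also: 0% = DMSO only wells and 100% = carbachol wells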
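Test system: HEK293 cells stably carrying human TRPML3-YFP; Doses: single dose, 3 µM final nominal compound, 0.3% DMSO final; Schedule: dye loading 1 h 37 °C then 30 min ambient, 125 s read; Technique: Fluo-8 calcium fluorescence; Benchmarks: high control carbachol 87 µM, low control DMSO.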
OXTR potentiate: human OXTR potentiation. hit rate 0.061% among 320,000. CHO-OTR cells, Fluo-8 calcium fluorescence, potentiator mode; 0% = oxytocin EC15, 100% = EC100. activation, % at 3 µM. P30559;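 active = activation above that plate's cutoff, the mean activation of tested compounds plus 3 SD, cut at about 6.6% in these data, passing the limit was not always enough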;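 also: 100% uses oxytocin at 75 nM as the full agonist control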
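test system = CHO-OTR cells, human receptor | compound = single-point 3.0 µM | schedule = 6 min compound pre-incubation at room temperature, 100 s kinetic read | signal = Fluo-8 no-wash calcium dye fluorescence, excitation 470-495 nm, emission 515-575 nm | repeats = single well per compound, singlicate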
OXTR ag: agonists of human oxytocin receptor; P30559; CHO-OTR cells, Fluo-8 calcium fluorescence; normalized: DMSO 0%, oxytocin 100%; activation, % at 3 µM; hit rate 0.32% among 320,000;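 active = activation above the mean of all tested compounds plus 3 SD, cutoff set per screening run, cut at about 20% in these data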;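 also: peak over basal fluorescence ratio from a 100 s FLIPR kinetic read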
zfTRPN1 agonist: agonists of zebrafish TRPN1 channel | AID 1424 | activation, % at 3 µM | HEK293 zebrafish TRPN1-YFP, Fluo-8 calcium fluorescence; 100% = response to 87 µM carbachol | hit rate 0.18% among 220,000;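 active = activation above its plate's cutoff, the mean activation of test wells on that plate plus 3 SD, cut at about 19% in these data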;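 also: 0% = DMSO alone and 100% = 87 µM carbachol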
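Material: zebrafish TRPN1-YFP in HEK293 cells. Doses: one dose of 3 µM, 0.3% DMSO. Incubation: dye 1 h 37 °C plus 30 min RT. Measured by: intracellular calcium fluorescence with Fluo-8.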
V1R ag counter: activates human V1a receptor in oxytocin agonist counter-screen; CHO-V1R cells, Fluo-8 calcium fluorescence, agonist mode; 0% DMSO, 100% 3 nM vasopressin; activation, % at 3 µM; hit rate 0.25% among 320,000; AID 2797;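 active = activation above the mean activation of all tested compounds plus 3 SD, per screening run, cut at about 20% in these data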;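 also: signal is peak over basal fluorescence ratio across a 100 second FLIPR read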
Target sequence (P37288 whole entry, looked up): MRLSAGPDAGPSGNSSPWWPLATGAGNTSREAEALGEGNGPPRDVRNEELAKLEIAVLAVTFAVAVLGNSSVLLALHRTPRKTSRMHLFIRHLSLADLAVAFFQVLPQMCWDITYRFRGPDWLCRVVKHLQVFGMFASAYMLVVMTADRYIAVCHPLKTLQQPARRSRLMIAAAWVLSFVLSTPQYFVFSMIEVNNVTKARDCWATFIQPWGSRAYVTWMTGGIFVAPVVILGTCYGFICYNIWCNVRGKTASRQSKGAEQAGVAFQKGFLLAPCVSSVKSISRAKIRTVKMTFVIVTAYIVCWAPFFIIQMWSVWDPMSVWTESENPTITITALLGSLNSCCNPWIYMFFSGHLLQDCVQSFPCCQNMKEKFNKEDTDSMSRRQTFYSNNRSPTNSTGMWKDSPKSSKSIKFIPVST
TRPN1 counter: activates zebrafish TRPN1, counter-screen for TRPML3 agonists. shares compounds with TRPML3 agonist. HEK293 zebrafish TRPN1-YFP, Fluo-8 calcium fluorescence; scaled: carbachol wells 100%, DMSO wells 0%. activation, % at 3 µM. hit rate 10% among 310. AID 1525;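 active = mean activation over replicates above a set limit taken from the earlier TRPN1 channel primary screen, cut at about 19% in these data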;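 also: 100% = carbachol and 0% = 0.3% DMSO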
TRPML3 confirm: human TRPML3 agonism, confirmation; hit rate 80% among 310; shares compounds with TRPML3 agonist; HEK293 TRPML3-YFP, Fluo-8 calcium fluorescence; 100% set by carbachol, 0% by DMSO; activation, % at 3 µM;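 active = activation above a set limit derived from the earlier primary screen, cut at about 12% in these data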
* marks the source's active call; other numbers are inactive results; · = no result shown.

SMILES	TRPML3 agonist	OXTR potentiate	OXTR ag	zfTRPN1 agonist	V1R ag counter	others
Cc1cc(C)cc(N(CC(=O)N2CCOCC2)S(=O)(=O)c2ccccc2)c1	35*	-15	0	1	-1	TRPN1 counter=0;TRPML3 confirm=46*
Cc1ccc(S(=O)(=O)N(CC(=O)N2CCCCC2)c2cccc(C)c2)cc1	127*	-8	-1	0	-1	TRPN1 counter=2;TRPML3 confirm=139*
N#CC(C#N)=C1C=C2C=C(N3CCOCC3)CCC2CC1 (stereo not given)	74*	·	·	169*	·
CC(NC(=S)Nc1cccc(C(F)(F)F)c1)C(C)(C)C (stereo not given)	12*	-12	8	13	7	TRPN1 counter=15;TRPML3 confirm=7
COc1ccc(CC(=O)Nc2nccs2)cc1S(=O)(=O)N1CCOCC1	·	0	2	·	2
COc1cc(/C=C2/SC(=Nc3ccc(O)cc3)NC2=O)ccc1O	2	-10	2	2	2
Cc1cccc(S(=O)(=O)C(C#N)c2nc3ccccc3nc2N2CCOCC2)c1 (stereo not given)	-1	1	1	0	1
O=C(NCc1ccccc1C(F)(F)F)c1cccc2c1C(=O)c1ccc(N3CCCCC3)cc1S2(=O)=O	·	-11	24*	·	25*
COc1cc(C)nc(N(C)S(=O)(=O)c2ccccc2Cl)n1	28*	-1	0	3	1	TRPN1 counter=4;TRPML3 confirm=67*
O=C(Cc1ccc(Cl)cc1)Nc1ncc([N+](=O)[O-])s1	10	·	·	22*	·
COc1cccc(N2CCN(C(=O)CC(C)(C)CC3=NS(=O)(=O)c4ccccc4N3)CC2)c1	·	-14	12	·	14
Cc1ccc(/C=N/NC(=O)c2nnn(-c3nonc3N)c2-c2cccs2)cc1	·	-10	56*	·	42*
CC1(C)Cc2cccc(Oc3ccc(S(=O)(=O)N4CCCC4)cn3)c2O1	2	-9	-2	-1	-1
N#Cc1cc2nc(O)c(O)nc2cc1[N+](=O)[O-]	·	-7	0	·	-1
O=C(Nc1ccc(N2CCN(c3ccc(C(F)(F)F)cn3)CC2)nc1)c1cccs1	1	5	2	0	1
COC(=O)c1ccc(C(=O)N2CCCC(Nc3ccc(C(C)C)cc3)C2)nc1 (stereo not given)	·	5	3	·	5
CC(C)S(=O)(=O)c1csc(NC(=O)Nc2ccc(Cl)cc2)c1	7	-18	10	21*	17
CCN(C(=O)c1cnc(OC)cc1C(F)(F)F)c1ccc(Cl)cc1Cl	39*	-13	-4	1	-1	TRPN1 counter=18;TRPML3 confirm=47*
COCCCn1c(=NC(=O)c2ccccc2)c(C#N)cc2c(=O)n3cccc(C)c3nc21	25*	-7	-2	37*	-2
Cc1ccc(N(C)S(=O)(=O)c2ccc(C)cc2)cc1	49*	0	0	-1	0	TRPN1 counter=-3;TRPML3 confirm=25*
O=C(Nc1nnc(-c2ccccc2Cl)o1)c1ccco1	0	-5	0	-1	0
COc1ccc(C2C(C(C)=O)=C(C)N=c3s/c(=C\c4cc(C)n(C)c4C)c(=O)n32)c(OC)c1 (stereo not given)	16*	-24	35*	16	40*	TRPN1 counter=28*;TRPML3 confirm=18*
Cc1ccc(NC(=O)c2cnc(N3CCN(c4ccccn4)CC3)c3ccccc23)c(Br)c1	25*	-11	-1	3	11	TRPN1 counter=4;TRPML3 confirm=48*
COc1nc(N)c(C#N)c(-c2ccc(N(C)CCC#N)cc2)c1C#N	5	-11	7	13	6
CC(C)Oc1ccc(/C=N/NC(=O)C(CSCc2ccccc2)NC(=O)c2ccc([N+](=O)[O-])cc2)cc1 (stereo not given)	53*	-15	-2	1	-1	TRPN1 counter=6;TRPML3 confirm=78*
SMILES	TRPML3 agonist	OXTR potentiate	OXTR ag	zfTRPN1 agonist	V1R ag counter	others
COc1ccc2c(c1)C(C)CC(C)(C)N2C(=O)CSc1nc2ccccc2s1 (stereo not given)	18*	-13	-1	0	1	TRPN1 counter=-1;TRPML3 confirm=33*
Cc1ccc(C(=O)CSC2=C(C#N)C(c3ccco3)CC(=O)N2)c(C)c1 (stereo not given)	16*	-11	52*	18	53*	TRPN1 counter=9;TRPML3 confirm=3
Cc1csc(NC(=O)CSc2nsc(SCC(=O)Nc3nc(C)cs3)c2C#N)n1	0	-4	6	1	4
COc1ccc(C(=O)O)cc1S(=O)(=O)N(C)CCc1cccnc1	1	0	2	2	0
Cc1onc(-c2ccccc2)c1C(=O)NNC(=S)NC(=O)c1ccc(Br)cc1	11	-11	73*	23*	66*
O=C(Nc1ccn(-c2ccccc2)n1)c1ccc(S(=O)(=O)N2CCCCCC2)cc1	53*	-7	0	3	2	TRPN1 counter=6;TRPML3 confirm=61*
Cc1ccc(S(=O)(=O)N(C)/N=C/c2ccc(C(=O)O)cc2)cc1	1	-1	2	0	0
CCOC(=O)c1ccc(CNC(=O)Cn2nnc(-c3cccc(C)c3)n2)o1	0	-11	-1	-2	0
CC(C)CC1NC(C(=O)O)Cc2c1[nH]c1ccccc21 (stereo not given)	·	-9	0	·	1
CN(C)CCCNS(=O)(=O)c1ccc(N2CCC(c3ccc(Cl)cc3)=N2)cc1	1	-20	20*	-1	5
COc1ccnc(Oc2ccc(F)cc2)c1C(=O)N/C=N/OCc1ccc(Cl)cc1Cl	1	-5	3	1	3
Cc1ccc(NC(N)=S)cc1C	1	-7	0	0	-1
COc1ccc(S(=O)(=O)N2CCC(C)CC2)cc1Br	66*	-14	-2	0	-1	TRPN1 counter=-1;TRPML3 confirm=106*
S=c1[nH]nc(C2CCCCC2)n1Cc1ccccc1	0	-3	-2	-2	1
Nc1nonc1-n1nnc(C(=O)N/N=C/c2cccnc2)c1CSc1ccccc1	·	-7	10	·	15
CCCOc1ccc(-c2c(C(=O)N/N=C/c3ccc(C)o3)nnn2-c2nonc2N)cc1	·	-1	-1	·	4
NC(=O)c1nn(Cc2ccccc2)c(=O)c2ccccc12	·	-5	1	·	1

Source: PubChem BioAssay
